Results from ChEMBL document CHEMBL1154912, “Moluccensins H-J, 30-ketophragmalin limonoids from Xylocarpus moluccensis” (J Nat Prod, 2010).
≈ marks a conversion by molar mass, not a printed value. Calls of active or inactive are those of the source. No cut-off for these calls is given here.

Key:
Staphylococcus hominis = assay: Antibacterial activity against Staphylococcus hominis ATCC 27844 by broth microdilution method; format: functional
In short: (§1)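 Broth microdilution per NCCLS protocol in Mueller Hinton broth; serial doubling dilutions from 0.5 to 256 µg/mL; final inoculum 5 × 10^5 cfu/mL. MIC taken as lowest concentration with no visible growth judged by turbidity.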

SW-620 = assay: Cytotoxicity against human SW620 cells after 3 days by MTT assay; format: functional, cell-based; conditions: SW-620, 72 h
In short: (§2)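 Cells grown in RPMI-1640 with 25 mM HEPES, 0.25% sodium bicarbonate, 5% FBS and 100 µg/mL kanamycin. Freshly trypsinized cells seeded at 5000 per well, compound added from DMSO-diluted stock, cultured three days. Attached cells stained with MTT, bound dye solubilized, absorbance read at 540 nm. IC50 (50% growth inhibition) averaged from at least six independent determinations.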

BT-474 = assay: Cytotoxicity against human BT474 cells after 3 days by MTT assay; format: functional, cell-based; conditions: BT-474, 72 h; in short: as §2
Enterococcus faecalis = assay: Antibacterial activity against Enterococcus faecalis ATCC 29212 by broth microdilution method; format: functional; in short: as §1
[1] = Cytotoxicity against human ChaGo cells after 3 days by MTT assay; format: functional, cell-based; conditions: 72 h; in short: as §2
[2] = Cytotoxicity against human KATO III cells after 3 days by MTT assay; format: functional, cell-based, KATO III cell; conditions: 72 h; in short: as §2
HepG2 = assay: Cytotoxicity against human HepG2 cells after 3 days by MTT assay; format: functional, cell-based; conditions: HepG2, 72 h; in short: as §2

Row | Structure (SMILES) | Activity (Staphylococcus hominis) | IC50 (SW-620) [µg/mL] | IC50 (BT-474) [µg/mL] | Activity (Enterococcus faecalis) | IC50 [1] [µg/mL] | IC50 [2] [µg/mL] | IC50 (HepG2) [µg/mL] | MIC (Staphylococcus hominis) [µg/mL] | MIC (Enterococcus faecalis) [µg/mL]
1 | COC(=O)C[C@H]1[C@]2(C)C[C@]3(O)[C@@](O)(C(=O)C4=C(CC[C@]5(C)C4=CC(=O)O[C@H]5c4ccoc4)[C@]13C)[C@H]2OC(C)=O [MOLUCCENSIN H] | inactive | > 10 | > 10 | inactive | > 10 | > 10 | > 10 | – | –
2 | COC(=O)C[C@H]1[C@]2(C)C[C@]3(O)[C@@H](C(=O)C4=C5CC(=O)O[C@@H](c6ccoc6)[C@]5(C)CC[C@@H]4[C@]13C)[C@H]2OC(C)=O [MOLUCCENSIN J] | inactive | > 10 | > 10 | inactive | > 10 | > 10 | > 10 | – | –
3 | COC(=O)C[C@H]1[C@]2(C)C[C@@]3(O)[C@]1(C)[C@H]1CC[C@]4(C)C(=C1C(=O)[C@@]3(OC)[C@H]2OC(C)=O)CC(=O)O[C@H]4c1ccoc1 [MOLUCCENSIN I] | – | > 10 | > 10 | – | > 10 | > 10 | > 10 | 256 (≈ 460 µM) | 223 (≈ 401 µM)
